Data set [1] has as its system NCI-H460. Briefly: Induction of apoptosis in human NCI-H460 cells assessed as PARP cleavage at 5 micromol/L incubated for 22 to 72 hrs by Western blotting analysis. Format: functional, cell-based. As to conditions: dose 5.0 µmol/L, time 22-72 hrs. Put shortly: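 H460 cells seeded at 320,000 per well in six-well plates and given 5 μmol/L for 22, 30, 46, 55 and 72 h. Lysed in caspase assay buffer, run on 4–12% Bis-Tris gels and immunoblotted with an anti-PARP antibody that detects both the 116-kDa intact protein and the 85-kDa fragment.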
On the technique in general: In western blotting, separated proteins are transferred to a membrane and probed.

Data set [2] has as its system HeLa. The experiment in a line: Inhibition of p53-PLK1 in human HeLa cells assessed as inhibition of p53 phosphorylation at Ser15 residue by Western blotting analysis. Format: cell-based. As to conditions: dose 0.0015-30 µM. A digest of the protocol:
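HeLa cells with tet-inducible p53-PLK1 fusion induced overnight with 125 ng/mL doxycycline, then treated 6 h with 3-fold dilutions (30–0.00152 μmol/L). Lysates resolved on 4–12% Bis-Tris gels, transferred to nitrocellulose, probed for phospho-Ser15 p53 or total p53.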

The test system of data set [3] is NCI-H460. Briefly: Induction of cell cycle arrest in human NCI-H460 cells assessed as accumulation of cells at >4N phase at 1 micromol/L incubated for 24 hrs by propidium iodide staining based flow cytometry analysis (reference value: 1.2 %). The class given is functional. Particulars: dose 1 µmol/L, at 1 µM. A digest of the protocol: (§1)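 Cells seeded in six-well plates at densities that keep them in log growth (HDF 120,000, 60,000 or 30,000; H460 100,000, 50,000 or 25,000 per well for 24, 48 or 72 h). Treated with 1 or 3 μmol/L. Floating and adherent cells collected, ethanol-fixed, permeabilized with Triton X-100 and stained with propidium iodide. DNA content read by flow cytometry as % singlet cells.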
A general note: Flow cytometry measures light scatter and fluorescence of single cells or particles in a stream.

In data set [4] the target is Serine/threonine-protein kinase PLK3 (Homo sapiens, UniProt Q9H4B4). Briefly: Inhibition of human PLK3 expressed in baculovirus infected in Trichoplusia ni cells using Biotin-Ahx-SFNDTLDFD as substrate in presence of ATP by TopCount scintillation proximity assay. Also on record: species or system Trichoplusia ni cell. A digest of the protocol: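 Full-length PLK3 (5 nmol/L) from baculovirus-infected Trichoplusia ni cells in 25 mmol/L HEPES pH 7.2, 15 mmol/L MgCl2, 1 μmol/L ATP with [γ-33P]ATP, 1 μmol/L biotinylated peptide, BSA, DTT. Incubated 1–1.5 h at 22°C in the linear range. Stopped with EDTA plus streptavidin SPA beads, then counted or imaged. Signal above EDTA background taken as percent inhibition versus DMSO wells.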
Chain of Serine/threonine-protein kinase PLK3 (Q9H4B4 whole entry): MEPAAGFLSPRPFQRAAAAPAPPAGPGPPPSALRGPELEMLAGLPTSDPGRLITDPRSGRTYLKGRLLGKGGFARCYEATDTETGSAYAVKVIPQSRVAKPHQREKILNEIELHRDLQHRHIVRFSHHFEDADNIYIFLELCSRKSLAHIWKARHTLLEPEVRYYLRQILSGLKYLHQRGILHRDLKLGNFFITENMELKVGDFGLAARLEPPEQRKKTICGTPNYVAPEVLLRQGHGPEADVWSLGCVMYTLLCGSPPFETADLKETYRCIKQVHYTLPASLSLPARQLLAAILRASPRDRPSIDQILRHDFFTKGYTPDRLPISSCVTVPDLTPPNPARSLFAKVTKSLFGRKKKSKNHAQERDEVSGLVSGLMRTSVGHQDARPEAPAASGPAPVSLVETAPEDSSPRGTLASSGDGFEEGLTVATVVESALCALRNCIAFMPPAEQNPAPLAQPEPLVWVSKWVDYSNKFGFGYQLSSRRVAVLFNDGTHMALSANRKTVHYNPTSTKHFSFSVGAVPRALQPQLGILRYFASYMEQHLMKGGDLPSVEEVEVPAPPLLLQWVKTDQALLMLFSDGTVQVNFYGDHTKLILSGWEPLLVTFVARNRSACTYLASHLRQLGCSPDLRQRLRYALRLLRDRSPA
In general terms: SPA uses beads or plates that emit light when radiolabelled molecules are held near them.

The test system of data set [5] is NCI-H460. Briefly: Induction of cell cycle arrest in human NCI-H460 cells assessed as accumulation of cells at S phase at 1 micromol/L incubated for 72 hrs by propidium iodide staining based flow cytometry analysis (reference value: 17.8 %). The class given is functional. As to conditions: dose 1 µmol/L, at 1 µM.
In data set [6] the test system is MES-SA. Briefly: Antiproliferative activity against DX5 resistant human MES-SA cells assessed as inhibition of cell growth. Format: functional, cell-based. A digest of the protocol: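 Cells grown 3 days in 96-well plates, seeded so vehicle controls stay in log growth (MES-SA/DX5 7,000, MES-SA 6,000, HDF 5,000 per well). Exposed to 3-fold dilutions, 30–0.00152 μmol/L, in medium with 5% FBS, 50 μg/mL gentamicin and 0.3% (v/v) DMSO. HDF medium was low-glucose DMEM; MES-SA lines used McCoy's 5A.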

The test system of data set [7] is NCI-H460. The experiment in a line: Induction of cell cycle arrest in human NCI-H460 cells assessed as accumulation of cells at G2-M phase at 1 micromol/L incubated for 48 hrs by propidium iodide staining based flow cytometry analysis (reference value: 22.5 %). Format: functional. Particulars: dose 1 µmol/L, at 1 µM.
Data set [8] relates to NCI-H460. The experiment in a line: Induction of cell cycle arrest in human NCI-H460 cells assessed as accumulation of cells at Sub-2N phase at 1 micromol/L incubated for 24 hrs by propidium iodide staining based flow cytometry analysis (reference value: 4.0 %). Particulars: dose 1 µmol/L, at 1 µM. Format: functional.
The subject of data set [9] is NCI-H460. Briefly: Antiproliferative activity against human NCI-H460 cells assessed as outgrowth of cells at 0.37 micromol/L incubated for 72 hrs. Format: functional, cell-based. As to conditions: dose 0.37 µmol/L. A digest of the protocol:
(§2)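 HDF seeded at 1,300 and H460 at 600 per well in 96-well plates. After 24 h, exposed to vehicle (0.3% DMSO) or compound at 0.37–30 μmol/L for 72 h. Wells were then washed with PBS and refed with drug-free medium containing gentamicin. Regrowth was followed by methylene blue staining at set time points over 13 days in total.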

In data set [10] the test system is NHDF. Briefly: Induction of cell cycle arrest in human HDF cells assessed as accumulation of cells at >4N phase at 3 micromol/L incubated for 48 hrs by propidium iodide staining based flow cytometry analysis (reference value: 3.0 %). The class given is toxicity. As to conditions: 3 µM, dose 3 µmol/L. A digest of the protocol:
as §1

A short description of data set [11]: Cytotoxicity against human HDF cells assessed as outgrowth of cells at 3.3 micromol/L incubated for 72 hrs by methylene blue staining based analysis relative to control. Format: toxicity, cell-based. As to conditions: HDF cells (NHDF, human dermal fibroblasts), dose 3.3 µmol/L, read-out: Activity. Put shortly: as §2
Data set [12] has as its target Mitogen-activated protein kinase 14 (Homo sapiens, UniProt Q16539). Briefly: Inhibition of p38alpha (unknown origin).
Data set [13] concerns HeLa. Briefly: Antiproliferative activity against human HeLa cells assessed as inhibition of cell growth. The class given is functional, cell-based.
The subject of data set [14] is NHDF. Briefly: Induction of cell cycle arrest in human HDF cells assessed as accumulation of cells at G1 phase at 3 micromol/L incubated for 24 hrs by propidium iodide staining based flow cytometry analysis (reference value: 57.0 %). As to conditions: 3 µM, dose 3 µmol/L. The class given is toxicity. Put shortly: as §1

The source made the active and inactive calls. No cut-off for these calls is given here. Some results are limits rather than exact numbers.

Experimental findings from ChEMBL document CHEMBL5661972, “In vitro biological activity of a novel small-molecule inhibitor of polo-like kinase 1” (Mol Cancer Ther, 2007) are described below.

Chain of Mitogen-activated protein kinase 14 (Q16539 whole entry): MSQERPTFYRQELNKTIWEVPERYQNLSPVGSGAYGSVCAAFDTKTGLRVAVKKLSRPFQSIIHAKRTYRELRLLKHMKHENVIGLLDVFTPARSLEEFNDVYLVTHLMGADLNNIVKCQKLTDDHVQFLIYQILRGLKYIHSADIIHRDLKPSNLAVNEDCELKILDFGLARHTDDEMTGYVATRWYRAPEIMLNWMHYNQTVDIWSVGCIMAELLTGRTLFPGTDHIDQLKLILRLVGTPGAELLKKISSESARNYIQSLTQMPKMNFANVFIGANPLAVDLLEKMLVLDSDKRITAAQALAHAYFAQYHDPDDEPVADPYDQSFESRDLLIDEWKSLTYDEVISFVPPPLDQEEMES

As usually defined, the IC50 is the midpoint of a concentration-inhibition curve. For the compound `COc1cc2ncn(-c3cc(OCc4ccccc4C(F)(F)F)c(C(N)=O)s3)c2cc1OC` [GW843682X], the outcome in data set [1] and in data set [9] was Active. Besides, the inhibition result in [2] was “Dose-Dependent Effect”. For the same compound, the Activity in data set [3] turned out to be 5.1%; in data set [5], 2.8%; in [7] it was 11.2%; in data set [8], 11.6%; in [10], 11.2%; in data set [14] it was 21.1%. Moreover, the 50% inhibitory concentration (IC50) in data set [4] is 9.1 nM; in data set [6], 210 nM; in data set [12], over 10000 nM; in data set [13], 110 nM. Further, the viability at 72 h, 3.3 µM in data set [11] was about 30%.
